In PMC7974029 (The Journal of Biological Chemistry, 2021):
Values belong to the compound of their own block, whether it stands above or below them.

Legend:
[1] = molecular target: T1, BtSGBP-A (Bacteroides thetaiotaomicron, UniProt A0A173VPY3); test: ITC of laminarioligosaccharides with BtSGBP-A; type: binding; settings: for KD: BtSGBP-A, ITC, value as given in running text
T1 sequence (A0A173VPY3 23-515): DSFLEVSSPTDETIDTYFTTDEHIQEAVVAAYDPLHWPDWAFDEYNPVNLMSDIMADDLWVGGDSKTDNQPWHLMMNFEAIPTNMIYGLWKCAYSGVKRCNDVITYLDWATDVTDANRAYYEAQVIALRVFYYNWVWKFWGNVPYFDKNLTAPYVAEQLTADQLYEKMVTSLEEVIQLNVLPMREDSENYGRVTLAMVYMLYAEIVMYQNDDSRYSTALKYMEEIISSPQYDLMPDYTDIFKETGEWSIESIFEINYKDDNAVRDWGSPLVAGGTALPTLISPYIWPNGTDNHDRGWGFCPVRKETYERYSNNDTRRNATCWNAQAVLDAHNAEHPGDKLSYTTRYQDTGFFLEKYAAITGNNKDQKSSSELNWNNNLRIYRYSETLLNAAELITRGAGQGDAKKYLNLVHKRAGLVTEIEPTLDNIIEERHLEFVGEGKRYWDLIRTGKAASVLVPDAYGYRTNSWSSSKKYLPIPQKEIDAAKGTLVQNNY
How it was run: (§1)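 Recombinant SGBP from E. coli BL21(DE3) (IMAC, tag cleavage, SEC) at 100 μM in the cell was titrated with 1 mM laminari- or mixed-linkage gluco-oligosaccharide, all in 20 mM HEPES pH 7.0, at 25 °C. One 0.2 μl injection, then 18 × 2 μl at 150 s intervals, stirring 750 rpm. Isotherms were fitted with stoichiometry n fixed at 1.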

[2] = tested on: CBML-middle domain of BtSGBP; test: Affinity gel electrophoresis, BtSGBP-B CBML-middle domain; type: binding, Bacteroides thetaiotaomicron; settings: 0.1% (w/v) polysaccharide in native gel
How it was run: (§2)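 Native PAGE with 10% (w/v) acrylamide cast with 0.1% (w/v) polysaccharide, or water for the control gel. 6.0 μg recombinant SGBP domain (His₆-tagged, E. coli BL21(DE3), Ni-IMAC, tag removed, size-exclusion purified) and 5.0 μg BSA reference were loaded. Gels were run nondenaturing at 80 V, 3 h, room temperature, and stained with Coomassie Brilliant Blue.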

[3] = tested on: BuSGBP-B; settings: BuSGBP-B full length; cited from earlier work
[4] = molecular target: T2, BfSGBP-B (Bacteroides fluxus, UniProt F3PPH3); settings: BfSGBP-B full length; cited from earlier work
T2 sequence (F3PPH3 21-290): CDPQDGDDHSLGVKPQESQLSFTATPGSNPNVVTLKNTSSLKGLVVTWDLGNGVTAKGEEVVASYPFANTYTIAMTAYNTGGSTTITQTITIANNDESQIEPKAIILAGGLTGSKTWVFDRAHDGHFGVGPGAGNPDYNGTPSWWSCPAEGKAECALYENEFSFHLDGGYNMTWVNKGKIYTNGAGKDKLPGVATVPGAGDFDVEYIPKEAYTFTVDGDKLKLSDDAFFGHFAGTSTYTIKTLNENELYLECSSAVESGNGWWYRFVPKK

[5] = tested on: CBML-middle of BuSGBP-B; test: Affinity gel electrophoresis, BuSGBP-B CBML-middle domain; type: binding, Bacteroides uniformis; settings: 0.1% (w/v) polysaccharide in native gel
How it was run: as §2

[6] = tested on: CBML-distal of BuSGBP-B; test: Affinity gel electrophoresis, BuSGBP-B CBML-distal domain; type: binding, Bacteroides uniformis; settings: 0.1% (w/v) polysaccharide in native gel
How it was run: as §2

[7] = tested on: BuSGBP-A; settings: cited from earlier work
[8] = molecular target: T2, BfSGBP-B; test: ITC of laminarioligosaccharides and MLG oligosaccharides with BfSGBP-B; type: binding
How it was run: as §1

Kd [1]: 26 µM
Compound: OC[C@H]1O[C@@H](O[C@@H]2[C@@H](O)[C@H](O[C@@H]3[C@@H](O)[C@H](O[C@@H]4[C@@H](O)[C@H](O[C@@H]5[C@@H](O)[C@H](O[C@H]6[C@H](O)[C@@H](CO)OC(O)[C@@H]6O)O[C@H](CO)[C@H]5O)O[C@H](CO)[C@H]4O)O[C@H](CO)[C@H]3O)O[C@H](CO)[C@H]2O)[C@H](O)[C@@H](O)[C@@H]1O (stereo partly drawn) [Laminarihexaose]

binding by affinity gel electrophoresis (AGE) [2]: cannot bind
binding by affinity gel electrophoresis (AGE) [5]: exclusively responsible for the binding
Compound: mixed-linkage β(1,3)/β(1,4)-glucan [MLG]
polysaccharide binding [3]: bind
polysaccharide binding [4]: bind

Compound: β(1,3)-glucan
binding by affinity gel electrophoresis (AGE) [6]: bind
polysaccharide binding [3]: bind
polysaccharide binding [4]: bind
polysaccharide binding [7]: does not display binding
binding by affinity gel electrophoresis (AGE) [5]: bind

KD [1]: too weak to be quantified
Compound: OC[C@H]1O[C@@H](O[C@@H]2[C@@H](O)[C@H](O[C@@H]3[C@@H](O)[C@H](O[C@H]4[C@H](O)[C@@H](CO)OC(O)[C@@H]4O)O[C@H](CO)[C@H]3O)O[C@H](CO)[C@H]2O)[C@H](O)[C@@H](O)[C@@H]1O (stereo partly drawn) [Laminaritetraose]

Kd [1]: 210 µM
Compound: OC[C@H]1O[C@@H](O[C@@H]2[C@@H](O)[C@H](O[C@@H]3[C@@H](O)[C@H](O[C@@H]4[C@@H](O)[C@H](O[C@H]5[C@H](O)[C@@H](CO)OC(O)[C@@H]5O)O[C@H](CO)[C@H]4O)O[C@H](CO)[C@H]3O)O[C@H](CO)[C@H]2O)[C@H](O)[C@@H](O)[C@@H]1O (stereo partly drawn) [Laminaripentaose]

binding to BfSGBP-B by ITC (in words) [8]: binding
Compound: OC[C@H]1O[C@@H](O[C@H]2[C@H](O)[C@@H](O)[C@H](O[C@H]3[C@H](O)[C@@H](CO)OC(O)[C@@H]3O)O[C@@H]2CO)[C@H](O)[C@@H](O)[C@@H]1O (stereo partly drawn) [G4G3G]

binding to BfSGBP-B by ITC (in words) [8]: binding
Compound: OC[C@H]1O[C@@H](O[C@H]2[C@H](O)[C@@H](O)[C@H](O[C@H]3[C@H](O)[C@@H](O)[C@H](O[C@H]4[C@H](O)[C@@H](CO)OC(O)[C@@H]4O)O[C@@H]3CO)O[C@@H]2CO)[C@H](O)[C@@H](O)[C@@H]1O (stereo partly drawn) [G4G4G3G]

KD [1]: too weak to be quantified
Compound: OC[C@H]1O[C@@H](O[C@@H]2[C@@H](O)[C@H](O[C@H]3[C@H](O)[C@@H](CO)OC(O)[C@@H]3O)O[C@H](CO)[C@H]2O)[C@H](O)[C@@H](O)[C@@H]1O (stereo partly drawn) [Laminaritriose]
